The source of these data is ChEMBL document CHEMBL1121872, “Mesoionic xanthine analogues: phosphodiesterase inhibitory and hypotensive activity” (J Med Chem, 1981).

Assay [1] concerns Rattus norvegicus. Description: Decrease in arterial blood pressure in anesthetized rats at 10 mg/kg intravenous femoral injection. The format is functional, Artery. On the set-up: unit not given here.
Assay [2] concerns Rattus norvegicus. Kind of assay: Decrease in arterial blood pressure in anesthetized rats at 15 mg/kg after intravenous femoral injection. More on the design: unit not given here. The format is functional, Artery.
The test system of assay [3] is Rattus norvegicus. Kind of assay: Decrease in arterial blood pressure in anesthetized rats at 2.5 mg/kg intravenous femoral injection. The format is functional, Artery. On the set-up: unit not given here.
The subject of assay [4] is Rattus norvegicus. Description: Decrease in arterial blood pressure in anesthetized rats at 30 mg/kg intravenous femoral injection. The format is functional, Artery.
The subject of assay [5] is Rattus norvegicus. Description: Decrease in arterial blood pressure in anesthetized rats at 5 mg/kg intravenous femoral injection. The format is functional, Artery. More on the design: unit not given here.
The target of assay [6] is T1, Heart phosphodiesterase (Bos taurus, UniProt Q01061+P14100+E1BN64). Description: In vitro inhibition of bovine heart phosphodiesterase (PDE I). It counts as protein assay. The essentials:
(§1)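 Bovine heart phosphodiesterase (Klee method) with 1 μM [3H]cAMP as substrate. Poorly soluble compounds were dissolved in 95% EtOH, 2.5% final, then diluted with buffer. […] I50 is the concentration where V0/V = 2, read from a V0/V vs. concentration plot. Each value averages two consecutive runs, in duplicate or triplicate.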

The species entered for the next assay is Bos taurus. Description: Compound was evaluated for potency against c-AMP phosphodiesterase relative to theophylline. Summed up:
(§2)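 Bovine heart PDE (Klee method) with 1 μM [3H]cAMP. […] Compounds needing ethanol (2.5% final) are compared with a theophylline control run with ethanol; the others with one run without ethanol. Potency is expressed relative to that theophylline control.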

Assay [7] deals with T1, Heart phosphodiesterase. Kind of assay: Inhibition of bovine heart cAMP-phosphodiesterase (Insoluble). The format is protein assay. Summed up: as §1
The target in assay [8] is Heart phosphodiesterase (Bos taurus) (UniProt Q01061+P14100+E1BN64). Kind of assay: Inhibition of bovine heart cAMP-phosphodiesterase relative to theophylline (Insoluble). It counts as protein assay. The essentials: as §2
In assay [9] the test system is Rattus norvegicus. Kind of assay: Decrease in arterial blood pressure in anesthetized rats at 60 mg/kg intravenous femoral injection. The format is functional, Artery.
The target of assay [10] is T1, Heart phosphodiesterase. Kind of assay: Inhibition of bovine heart cAMP-phosphodiesterase with ethanol. The format is protein assay. The essentials: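 Bovine heart PDE, Klee method with 1 μM [3H]cAMP as substrate. Compounds were predissolved in 95% EtOH, giving 2.5% ethanol final, then diluted in buffer. A theophylline control was run with ethanol present. […] I50 was taken where V0/V = 2 from a V0/V vs concentration plot. Each value averages two consecutive runs, done in duplicate or triplicate.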

Assay [11] has as its system Rattus norvegicus. Description: Decrease in blood pressure at 15 mg/kg in rat. The format is functional. The essentials:
(§3)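 Male Sprague-Dawley rats (250–385 g), pentobarbital-anesthetized (50 mg/kg ip); right femoral artery cannulated for arterial pressure via transducer, left femoral vein for iv dosing. Each injection flushed with 0.3 mL saline, preceded by equal-volume saline control; 5-min intervals or until pressure returned to baseline. Fall in mean arterial pressure expressed relative to theophylline 2.5 mg/kg control in same animal; n determinations given.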

Assay [12] deals with Rattus norvegicus. Kind of assay: Decrease in blood pressure at 2.5 mg/kg in rat. The format is functional. Summed up:
as §3

Assay [13] concerns Rattus norvegicus. Kind of assay: Decrease in blood pressure at 5 mg/kg in rat. It counts as functional. The essentials:
as §3

On to `CCCCN1C(=O)CC(=O)[n+]2ccsc21`, for which the “Mean arterial blood pressure” value with Rattus norvegicus [1] amounted to 1.2; in the assay on Rattus norvegicus [2], 1.2; in the assay on Rattus norvegicus [3] it was 0.9; in the assay on Rattus norvegicus [4], 2.9; in the assay with Rattus norvegicus [5], 0.6.

At Heart phosphodiesterase [6], `CCN1C(=O)C(C)C(=O)[n+]2nc(C)sc21` (configuration not stated) had an I50 of 2453 µM. The “Mean arterial blood pressure” value was 0.4 with Rattus norvegicus [1], 0.5 in the assay on Rattus norvegicus [2], 0.2 in the assay on Rattus norvegicus [3] and 0.3 in the assay on Rattus norvegicus [5]. For the same compound, the Relative potency in the assay listed under Bos taurus stood at 0.1.

`CCc1n[n+]2c(s1)N(CC)C(=O)C(C)C2=O` (configuration not stated) had an I50 at Heart phosphodiesterase [6] of 2411 µM. The Relative potency in the assay filed under Bos taurus turned out to be 0.1.

With `CCN1C(=O)C(Cc2ccc(OC)cc2)C(=O)[n+]2ncsc21` (configuration not stated), at Heart phosphodiesterase [7], the I50 entry was “Insoluble”. For the same compound, the Relative potency result in assay [8] is recorded as “Insoluble”.

At Heart phosphodiesterase [6], `CCCC1C(=O)N(CC)c2scn[n+]2C1=O` (configuration not stated) registered an I50 of 252 µM. Besides, the Relative potency in the assay listed under Bos taurus worked out at 1.6.

As for `CCC1C(=O)N(CC2CC2)c2scc(-c3ccccc3)[n+]2C1=O` (configuration not stated), at Heart phosphodiesterase [6], the I50 is 287 µM. For the same compound, the Relative potency in the assay listed under Bos taurus stood at 1.5.

On to `Cn1c(=O)c2[nH]cnc2n(C)c1=O`, for which, in the assay filed under Bos taurus, the Relative potency amounted to 1.

On Heart phosphodiesterase [6], `CCC(C)C1C(=O)N(CC)c2scn[n+]2C1=O` (configuration not stated) displayed an I50 of 233 µM. For the same compound, the Relative potency in the assay listed under Bos taurus amounted to 1.8.

Compound `CCC1C(=O)N(CC)c2sc(C)n[n+]2C1=O` (configuration not stated) came in with an I50 at Heart phosphodiesterase [6] of 1689 µM. Also, the “Mean arterial blood pressure” value was 0.6 in the assay with Rattus norvegicus [1]; 0.3 in the assay with Rattus norvegicus [2]; 0 with Rattus norvegicus [3]; 1.2 in the assay with Rattus norvegicus [4]; 0.3 in the assay with Rattus norvegicus [5]; 1.9 in the assay on Rattus norvegicus [9]. The compound also registered a Relative potency in the assay listed under Bos taurus of 0.2.

Consider `CCN1C(=O)C(C(C)C)C(=O)[n+]2ncsc21` (configuration not stated), for which, on Heart phosphodiesterase [6], the I50 is 254 µM. Also, the Relative potency in the assay filed under Bos taurus came to 1.6.

On Heart phosphodiesterase [6], `CCN1C(=O)C(c2ccccc2)C(=O)[n+]2ncsc21` (configuration not stated) came in with an I50 of 24 µM. In the assay filed under Bos taurus, the Relative potency was found to be 17.2.

Consider `CCC1C(=O)N2C=CSC2=[N+](CC2CC2)C1=O` (configuration not stated), for which, on Heart phosphodiesterase [6], the I50 was 396 µM. In the assay listed under Bos taurus, the Relative potency was 0.7.

`CC[N+]1=C2SC=NN2C(=O)C(Cc2ccccc2)C1=O` (configuration not stated) returned an I50 on Heart phosphodiesterase [6] of 52 µM. This compound also showed a Relative potency in the assay listed under Bos taurus of 7.9.

`O=C1CC(=O)[n+]2ccsc2N1Cc1cccc(Cl)c1` came in with an I50 at Heart phosphodiesterase [6] of 308 µM. This compound also displayed a Relative potency in the assay filed under Bos taurus of 1.3.

The compound `CCCCCC1C(=O)N(CC)c2scn[n+]2C1=O` (configuration not stated) showed an I50 on Heart phosphodiesterase [6] of 156 µM. This compound also returned a Relative potency in the assay listed under Bos taurus of 2.6.

The compound `Cn1c(=O)c2nc[nH]c2n(C)c1=O.O` [THEOPHYLLINE] showed an I50 on Heart phosphodiesterase [10] of 412 µM. The figures for the Blood pressure in the assay on Rattus norvegicus [11], with Rattus norvegicus [12] and with Rattus norvegicus [13] were 31.9 mmHg, 13.5 mmHg and 31.6 mmHg, respectively. The “Mean arterial blood pressure” value in the assay on Rattus norvegicus [2] was found to be 2.36; in the assay on Rattus norvegicus [3], 1; in the assay on Rattus norvegicus [5], 2.34.

Consider `CC[N+]1=C2SC=NN2C(=O)CC1=O`, for which the I50 on Heart phosphodiesterase [6] was found to be 774 µM. In the assay filed under Bos taurus, the Relative potency was 0.5.

At Heart phosphodiesterase [6], `CC1C(=O)N(Cc2cccc(Cl)c2)c2scc(-c3ccccc3)[n+]2C1=O` (configuration not stated) came in with an I50 of 152 µM. This compound also displayed a Relative potency in the assay listed under Bos taurus of 2.7.

In turn, `CCN1C(=O)C(CC(C)C)C(=O)[n+]2ncsc21` (configuration not stated) returned an I50 at Heart phosphodiesterase [6] of 154 µM. In the assay filed under Bos taurus, the Relative potency was determined as 2.7.

The compound `CC[N+]1=C2SC=NN2C(=O)C(C)C1=O` (configuration not stated) gave an I50 on Heart phosphodiesterase [6] of 1160 µM. Further, the “Mean arterial blood pressure” value is 1.6 with Rattus norvegicus [1]; 1.2 in the assay on Rattus norvegicus [2]; 0.9 in the assay on Rattus norvegicus [3]; 7.5 in the assay with Rattus norvegicus [4]; 2.2 with Rattus norvegicus [5]. The compound also registered a Relative potency in the assay filed under Bos taurus of 0.4.

For `CCC1C(=O)N(CC)c2scc(C)[n+]2C1=O` (configuration not stated), on Heart phosphodiesterase [6], the I50 amounted to 412 µM. Further, the Relative potency in the assay filed under Bos taurus amounted to 0.7.

Regarding `CCc1n[n+]2c(s1)N(CC)C(=O)C(CC)C2=O` (configuration not stated), on Heart phosphodiesterase [6], the I50 was found to be 1980 µM. Moreover, the Relative potency in the assay filed under Bos taurus was 0.1.

On to `CC(C)Cn1c(=O)n(C)c(=O)c2nc[nH]c21` [ISOBUTYLMETHYLXANTHINE], for which the I50 on Heart phosphodiesterase [6] was 9.9 µM. The same compound had a Relative potency in the assay listed under Bos taurus of 28.9.

At Heart phosphodiesterase [6], `CCN1C(=O)C(Cc2ccc(Cl)cc2)C(=O)[n+]2ncsc21` (configuration not stated) had an I50 of 9.6 µM. In addition, the Relative potency in the assay listed under Bos taurus worked out at 42.9.

As for `CCC1C(=O)N2N=CSC2=[N+](CC)C1=O` (configuration not stated), the I50 at Heart phosphodiesterase [6] was 550 µM. For the same compound, the “Mean arterial blood pressure” value with Rattus norvegicus [1] was found to be 1.6; with Rattus norvegicus [2], 0.7; with Rattus norvegicus [3], 0.4; in the assay on Rattus norvegicus [5], 0.6. Also, the Relative potency in the assay listed under Bos taurus came to 0.7.

As for `CCC1C(=O)N(CC)c2scc[n+]2C1=O` (configuration not stated), the I50 at Heart phosphodiesterase [6] came out at 858 µM. In addition, the “Mean arterial blood pressure” value in the assay on Rattus norvegicus [1] is listed as 0.8; in the assay on Rattus norvegicus [2], 1.2; in the assay with Rattus norvegicus [3], 0.3; in the assay on Rattus norvegicus [5] it was 0.6. This compound also came in with a Relative potency in the assay filed under Bos taurus of 0.3.
